According to ChEMBL document CHEMBL1157128, “Silica-supported fluoroboric acid (HBF(4)-SiO(2)) catalyzed highly productive synthesis of thiomorpholides as activators of l-asparaginase as well as the antioxidant agent” (Bioorg Med Chem, 2010):
Calls of active or inactive are those of the source. The calls are words filed in the database; no cut-off is given here.

Tests used:
[1] = tested on: L-asparaginase (Erwinia carotovora); assay: Ratio of Vmax to Km for Erwinia carotovora L-asparaginase by Lineweaver-Burke plot; settings: Pectobacterium carotovorum
[2] = tested on: Radical scavenging activity; assay: Antioxidant activity assessed as DPPH free radical scavenging activity at 1 mM/ml after 30 mins; assay type: functional
Procedure, shortened: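 DPPH scavenging assay. 1 mM compound stock was mixed with DPPH in methanol (0.5 mL, 0.3 mM) in a 3 mL total mixture and left at room temperature for 30 min. Absorbance was read at 520 nm. Percent activity was calculated as [1 − OD test/OD control] × 100. BHA served as standard.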

[3] = tested on: L-asparaginase (Erwinia carotovora); assay: Binding affinity to Erwinia carotovora L-asparaginase by spectrophotometry; settings: Pectobacterium carotovorum

Structure (SMILES)	Vmax/Km [1]	Activity [2] [%]	Activity [3]	KA [3] [µM]
COc1ccc(CC(=S)N2CCOCC2)cc1	6.25	24.3	Active	0.0851
Cc1ccc(CC(=S)N2CCOCC2)cc1	–	21.6	–	–
S=C(Cc1ccc(OCc2ccccc2)cc1)N1CCOCC1	–	25.9	–	–
Oc1ccccc1CC(=S)N1CCOCC1	4.04	36.1	–	0.625
S=C(Cc1ccc(Br)cc1)N1CCOCC1	–	0	–	–
S=C(Cc1ccco1)N1CCOCC1	–	0	–	–
COc1ccc(O)c(C(C)(C)C)c1.COc1ccc(O)cc1C(C)(C)C	–	72.3	–	–
S=C(Cc1ccc2ccccc2c1)N1CCOCC1	–	0	–	–
COc1ccc(CC(=S)N2CCOCC2)cc1OC	13.3	32.6	Active	0.985
S=C(Cc1ccccc1)N1CCOCC1	–	24.3	–	–
O=[N+]([O-])c1ccc(CC(=S)N2CCOCC2)cc1	–	0	–	–
Nc1ccccc1CC(=S)N1CCOCC1	–	0	–	–
S=C(CCCc1ccccc1)N1CCOCC1	–	0	–	–
